Values joined by “and” are separate entries in the source; they are usually repeats but may differ in a detail not shown here. Equal entries are not always repeated.
Key:
E. cloacae NCTC 13405 = assay: Broth microdilution MIC/MBC, E. cloacae; assay type: cell-based, Enterobacter cloacae; details: for MIC E. cloacae NCTC 13405: value before the parentheses, two values = two repeats; for MBC E. cloacae NCTC 13405: value in parentheses; for fold enhancement of activity over auranofin, E. cloacae: vs auranofin
How it was run: (§1)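 CLSI broth microdilution in cation-adjusted Mueller–Hinton broth. Log-phase cultures were diluted to 7.5 × 10^5 CFU/mL, then mixed 1:1 with 2-fold serial dilutions of gold complexes from DMSO or water stocks, in triplicate, and held 37 °C, 18 h, static. MIC: lowest concentration giving >90% inhibition by OD600 against medium-only and bacteria-only wells. […] E. coli ATCC 25922 quality control was checked each run with ciprofloxacin and […].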

P. aeruginosa NCTC 13437 = assay: Broth microdilution MIC/MBC, P. aeruginosa; assay type: cell-based, Pseudomonas aeruginosa; details: for MIC P. aeruginosa NCTC 13437: value before the parentheses, two values = two repeats; for MBC P. aeruginosa NCTC 13437: value in parentheses
How it was run: as §1

Log P determination = details: n-octanol/water, Au by FAAS
A549 cells = assay: Cytotoxicity assay; assay type: cell-based, human; details: for IC50: read-out: IC50 against A549 cells, means ± SEM from two independent experiments
rat = details: cited from earlier work
E. faecium ATCC 700221 = assay: Broth microdilution MIC/MBC, E. faecium; assay type: cell-based, Enterococcus faecium; details: for MBC E. faecium ATCC 700221: value in parentheses; for MIC E. faecium ATCC 700221: value before the parentheses, two values = two repeats
How it was run: as §1

[1] = system: K. pneumoniae ATCC 700603; assay: Broth microdilution MIC/MBC, K. pneumoniae; assay type: cell-based, Klebsiella pneumoniae; details: for MIC K. pneumoniae ATCC 700603: value before the parentheses, two values = two repeats; for MBC K. pneumoniae ATCC 700603: value in parentheses; for fold enhancement of activity over auranofin, K. pneumoniae: vs auranofin
How it was run: as §1

A. baumannii NCTC 13420 = assay: Broth microdilution MIC/MBC, A. baumannii; assay type: cell-based, Acinetobacter baumannii; details: for MIC A. baumannii NCTC 13420: value before the parentheses, two values = two repeats; for MBC A. baumannii NCTC 13420: value in parentheses
S. aureus JE2 (USA300) = assay: Broth microdilution MIC/MBC, S. aureus; assay type: cell-based, Staphylococcus aureus; details: for MIC S. aureus JE2 (USA300): value before the parentheses, two values = two repeats; for MBC S. aureus JE2 (USA300): value in parentheses
How it was run: as §1

E. coli ATCC 25922 = assay: Broth microdilution MIC/MBC, E. coli; assay type: cell-based, Escherichia coli; details: for MIC E. coli ATCC 25922: value before the parentheses, two values = two repeats; for MBC E. coli ATCC 25922: value in parentheses
How it was run: as §1

all strains = assay: Broth microdilution, all strains taken together; assay type: cell-based; details: vs auranofin
Gram-negative strains = assay: Broth microdilution, Gram-negative strains taken together; assay type: cell-based; details: vs auranofin

## CC[PH](CC)(CC)[Au][S][C@@H]1O[C@H](COC(C)=O)[C@@H](OC(C)=O)[C@H](OC(C)=O)[C@H]1OC(C)=O [Compound 1, (2,3,4,6-Tetra-O-acetyl-1-thio-β-D-glucopyranosato)-(triethylphosphine) Gold(I), reference compound]
E. cloacae NCTC 13405
  MIC E. cloacae NCTC 13405: 189 µM
  MBC E. cloacae NCTC 13405: 189 µM
P. aeruginosa NCTC 13437
  MIC P. aeruginosa NCTC 13437: 377 µM
  MBC P. aeruginosa NCTC 13437: 377 µM
Log P determination
  log P: 0.56
A549 cells
  IC50: 11.3 ± 1.9 µM
rat
  rat acute oral LD50: 265 mg/kg
E. faecium ATCC 700221; Table S1
  MBC E. faecium: 0.25 µg/mL
  MIC E. faecium: 0.12 µg/mL
E. faecium ATCC 700221
  MBC E. faecium ATCC 700221: 0.4 µM
[1]
  MIC K. pneumoniae ATCC 700603: 377 µM
  MBC K. pneumoniae ATCC 700603: 377 µM
[1]; listed as Auranofin
  MIC K. pneumoniae ATCC 700603: 377 µM
  MBC K. pneumoniae ATCC 700603: 377 µM
A. baumannii NCTC 13420; MIC/MBC
  MBC A. baumannii: 32 µg/mL
  MIC A. baumannii: 32 µg/mL
A. baumannii NCTC 13420
  MIC A. baumannii NCTC 13420: 47 µM
  MBC A. baumannii NCTC 13420: 47 µM
A. baumannii NCTC 13420; listed as Auranofin
  MIC A. baumannii NCTC 13420: 47 µM
  MBC A. baumannii NCTC 13420: 47 µM
S. aureus JE2 (USA300); Table S1
  MBC S. aureus: 0.06 µg/mL
  MIC S. aureus: 0.03 µg/mL
S. aureus JE2 (USA300)
  MIC S. aureus JE2 (USA300): 0.04 µM
  MBC S. aureus JE2 (USA300): 0.09 µM
E. coli ATCC 25922; MIC/MBC
  MBC E. coli: 16 µg/mL
  MIC E. coli: 16 µg/mL
E. coli ATCC 25922
  MIC E. coli ATCC 25922: 24 µM
  MBC E. coli ATCC 25922: 24 µM

## CC[PH](CC)(CC)[Au][S]c1ccc(N)cc1 [Compound 17, (4-Aminobenzenethiolato)(triethylphosphine) Gold(I)]
All strains
  fold enhancement of activity over auranofin, all strains: up to 10
E. cloacae NCTC 13405
  MIC E. cloacae NCTC 13405: 36 µM
  MBC E. cloacae NCTC 13405: 36 µM
P. aeruginosa NCTC 13437
  MIC P. aeruginosa NCTC 13437: 146 µM
  MBC P. aeruginosa NCTC 13437: 146 µM
Log P determination
  log P: 1.36
E. faecium ATCC 700221
  MIC E. faecium ATCC 700221: 0.02 µM
  MBC E. faecium ATCC 700221: 0.1 µM
E. faecium ATCC 700221; vs auranofin
  fold enhancement of activity over auranofin, E. faecium: more than 7
[1]
  MIC K. pneumoniae ATCC 700603: 36 µM
  MBC K. pneumoniae ATCC 700603: 36 µM
  fold enhancement of activity over auranofin, K. pneumoniae: 10
A. baumannii NCTC 13420
  MIC A. baumannii NCTC 13420: 18 µM
  MBC A. baumannii NCTC 13420: 18 µM
S. aureus JE2 (USA300)
  MBC S. aureus JE2 (USA300): 0.07 µM
E. coli ATCC 25922
  MIC E. coli ATCC 25922: 9 µM
  MBC E. coli ATCC 25922: 9 µM

## CC[P+](CC)(CC)[Au-][S]CCO [Compound 21, (2-Mercaptoethanolato)(triethylphosphine) Gold(I)]
E. cloacae NCTC 13405
  MIC E. cloacae NCTC 13405: 5 µM and 10 µM
  MBC E. cloacae NCTC 13405: 82 µM
  fold enhancement of activity over auranofin, E. cloacae: 19
P. aeruginosa NCTC 13437
  MIC P. aeruginosa NCTC 13437: 41 µM
  MBC P. aeruginosa NCTC 13437: 41 µM
P. aeruginosa NCTC 13437; vs auranofin
  fold enhancement of activity over auranofin, P. aeruginosa: 9
Log P determination
  log P: 1.19
A549 cells; A549 cells, vs auranofin
  cytotoxicity relative to auranofin (times less toxic): 1.6
E. faecium ATCC 700221
  MIC E. faecium ATCC 700221: 0.2 µM and 0.3 µM
  MBC E. faecium ATCC 700221: 0.6 µM
[1]
  MIC K. pneumoniae ATCC 700603: 20 µM
  MBC K. pneumoniae ATCC 700603: 20 µM
  fold enhancement of activity over auranofin, K. pneumoniae: 19
A. baumannii NCTC 13420
  MIC A. baumannii NCTC 13420: 10 µM
  MBC A. baumannii NCTC 13420: 82 µM
Gram-negative strains
  fold enhancement of activity over auranofin, Gram-negative strains: 5–19
S. aureus JE2 (USA300)
  MIC S. aureus JE2 (USA300): 0.03 µM
  MBC S. aureus JE2 (USA300): 0.03 µM
E. coli ATCC 25922
  MIC E. coli ATCC 25922: 10 µM
  MBC E. coli ATCC 25922: 10 µM

## CCP(CC)CC.[Au+].[Cl-] [Compound 25, (Triethylphosphine)gold Chloride]
E. cloacae NCTC 13405
  MIC E. cloacae NCTC 13405: 23 µM
  MBC E. cloacae NCTC 13405: 23 µM
P. aeruginosa NCTC 13437
  MIC P. aeruginosa NCTC 13437: 92 µM
  MBC P. aeruginosa NCTC 13437: 183 µM
Log P determination
  log P: 1.74
rat
  rat acute oral LD50: 79.0 mg/kg
E. faecium ATCC 700221
  MBC E. faecium ATCC 700221: 0.7 µM
[1]
  MIC K. pneumoniae ATCC 700603: 46 µM
  MBC K. pneumoniae ATCC 700603: 46 µM
A. baumannii NCTC 13420
  MBC A. baumannii NCTC 13420: 23 µM
S. aureus JE2 (USA300)
  MBC S. aureus JE2 (USA300): 0.2 µM
E. coli ATCC 25922
  MIC E. coli ATCC 25922: 23 µM
  MBC E. coli ATCC 25922: 23 µM

## CC(=O)OCC1O[C@@H]([S][Au-][P+](C)(C)C)C(OC(C)=O)[C@@H](OC(C)=O)[C@@H]1OC(C)=O (stereo partly drawn) [Compound 31, (2,3,4,6-Tetra-O-acetyl-1-thio-β-D-glucopyranosato)-(trimethylphosphine) Gold(I)]
E. cloacae NCTC 13405
  MIC E. cloacae NCTC 13405: 3.1 µM and 3 µM
  MBC E. cloacae NCTC 13405: 3.1 µM and 3 µM
  fold enhancement of activity over auranofin, E. cloacae: 60 and 61
P. aeruginosa NCTC 13437
  MIC P. aeruginosa NCTC 13437: 101 µM
  MBC P. aeruginosa NCTC 13437: 101 µM
Log P determination
  log P: 0.35
A549 cells
  IC50: 20.6 ± 3.6 µM
E. faecium ATCC 700221
  MIC E. faecium ATCC 700221: 0.2 µM and 0.4 µM
  MBC E. faecium ATCC 700221: 0.8 µM
[1]
  MIC K. pneumoniae ATCC 700603: 13 µM
  MBC K. pneumoniae ATCC 700603: 13 µM
  fold enhancement of activity over auranofin, K. pneumoniae: 30
A. baumannii NCTC 13420
  MBC A. baumannii NCTC 13420: 101 µM
S. aureus JE2 (USA300)
  MIC S. aureus JE2 (USA300): 0.1 µM
  MBC S. aureus JE2 (USA300): 0.2 µM
E. coli ATCC 25922
  MIC E. coli ATCC 25922: 6 µM
  MBC E. coli ATCC 25922: 6 µM

## C[PH](C)(C)[Au][S]CCO [Compound 40, (2-Mercaptoethanolato)(trimethylphosphine) Gold(I)]
E. cloacae NCTC 13405
  MIC E. cloacae NCTC 13405: 2.9 µM and 3 µM
  MBC E. cloacae NCTC 13405: 3 µM
  fold enhancement of activity over auranofin, E. cloacae: 65
P. aeruginosa NCTC 13437
  MBC P. aeruginosa NCTC 13437: 91 µM
Log P determination
  log P: −0.15
A549 cells
  IC50: 35.1 ± 8.9 µM
E. faecium ATCC 700221
  MIC E. faecium ATCC 700221: 0.3 µM
  MBC E. faecium ATCC 700221: 0.3 µM
[1]
  MIC K. pneumoniae: 11 μ/mL
  MIC K. pneumoniae ATCC 700603: 11 µM
  MBC K. pneumoniae ATCC 700603: 23 µM
  fold enhancement of activity over auranofin, K. pneumoniae: 34
A. baumannii NCTC 13420
  MIC A. baumannii NCTC 13420: 5.7 µM and 6 µM and 3 µM
  MBC A. baumannii NCTC 13420: 23 µM
S. aureus JE2 (USA300)
  MIC S. aureus JE2 (USA300): 0.3 µM
  MBC S. aureus JE2 (USA300): 0.7 µM
E. coli ATCC 25922
  MBC E. coli ATCC 25922: 11 µM
